Assay results taken from publication PMC3838623 (Journal of Pharmaceutical Sciences, 2013).
Where two headings read alike, the source gives them in different places.

Tests used:
plasma proteins [1] = details: cited from earlier work
[2] = test system: plasma proteins (human plasma); assay: Reiterated stepwise equilibrium dialysis, plasma protein binding; assay type: in vitro ADME; details: two-sided ANOVA
Outline: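 Human plasma spiked with test compound (final 10^6, 10^4 or 10^2 pM) was placed in a 1.0 mL dialysis sac inside a buffer chamber pre-coated with compound-containing buffer. Compound was present in both chambers at inner–outer ratios of 100:1 or 50:1. Dialysis ran 4–5 h at 37 ± 2°C with slow rotation, in triplicate, with radioactivity counting. % bound relative to pre-incubation; mean (SD) analysed by two-sided ANOVA for gender and concentration.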

[3] = cited from earlier work
plasma proteins [4] = details: liraglutide concentration 10^2 pM, cited from earlier work

Substance: exenatide: GLP-1 receptor agonist with shorter duration of action, twice-daily administration
- plasma protein binding (plasma proteins [1]): does not demonstrate significant levels of plasma protein binding

Substance: liraglutide
- estimated difference in protein binding, 10^2 pM compared with 10^4 pM ([2]; p = 0.581): 0.05%
- estimated difference in protein-bound liraglutide, females vs. males ([2]; p = 0.593): −0.18%
- plasma half-life [3]: approximately 13 h
- liraglutide pharmacokinetics in renal impairment ([3]; subjects with mild-to-severe renal impairment versus healthy subjects): not altered
- mean (SD) unbound percentage (plasma proteins [4]; healthy subjects): 0.53% (0.46)
- mean (SD) unbound percentage (plasma proteins [4]; subjects with mild hepatic impairment): 0.59% (0.61)
